Laboratory results reported in article PMC2767179 (Bioorganic & medicinal chemistry letters, 2009).

Assays:
[1] = tested on: Myc/Max dimerization; assay: FRET assay for inhibition of Myc-Max dimerization; assay type: binding
[2] = tested on: Jun-induced oncogenic transformation in CEF; assay type: cell-based, chicken; conditions: CEF infected with avian sarcoma virus 17
[3] = tested on: CEF; assay: Intrinsic cytotoxic activity for CEF; assay type: cell-based, chicken
[4] = tested on: Myc-induced oncogenic transformation in chicken embryo fibroblasts (CEF); assay type: cell-based; conditions: for IC95, inhibition of foci formation: Myc-induced foci in CEF; for inhibition of foci formation: at 20 μM; for inhibition of foci formation / EOT (efficiency of transformation, no inhibition = 1): Myc-induced, CEF; for EOT (efficiency of transformation, no inhibition = 1): tested at 20 μM
Summary of the method: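 Chicken embryo fibroblasts infected with the RCAS viral vector expressing transforming chicken cellular Myc. Test compound added at 20 μM. Cultures maintained for three weeks, then foci in each well counted manually by eye. Result expressed as efficiency of transformation (EOT), with no inhibition = 1. Active candidates re-tested in iterative rounds.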

[5] = tested on: Src-induced oncogenic transformation in CEF; assay type: cell-based, chicken; conditions: CEF infected with Prague strain of Rous sarcoma virus

Compound	inhibition of Myc/Max dimerization [1]	inhibitory activity for foci formation induced by Jun [2]	intrinsic cytotoxic activity for CEF [3]	IC95, inhibition of foci formation [4] [µM]	inhibition of foci formation [4]	EOT (efficiency of transformation, no inhibition = 1) [4]	inhibitory activity for foci formation induced by Src [5]
Cc1cc(C)c(S(=O)(=O)N[C@@H](CNC(=O)[C@@H]2CN(C(=O)CC3CCN(C(=O)OC(C)(C)C)CC3)C[C@H]2C(=O)O)C(=O)OC(C)(C)C)c(C)c1 [compound 3, mycmycin-1]	most effective inhibition	failed to exhibit inhibitory activity	neither possess an intrinsic cytotoxic acitivity	20	complete inhibition of foci formation	0.05	failed to exhibit inhibitory activity
CNC(=O)[C@@H]1CN(C(=O)CCCCCNC(=O)OC(C)(C)C)C[C@H]1C(=O)NC[C@H](NS(=O)(=O)c1cc(Cl)sc1Cl)C(=O)OC(C)(C)C [compound 4, mycmycin-2]	less effective inhibition	failed to exhibit inhibitory activity	neither possess an intrinsic cytotoxic acitivity	20	complete inhibition of foci formation	0.05	failed to exhibit inhibitory activity
